pEC50, pIC50: −log10 of the molar value. Calls of active or inactive are those of the source. No cut-off for these calls is given here.
Key:
[1] = target: Cytochrome P450 2D6 (Homo sapiens, UniProt P10635); experiment: Inhibition of CYP2D6; assay type: ADME
Outline: (§1)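 Inhibition of cytochrome P450 isoforms CYP3A4, CYP2C9, CYP2D6, CYP2C19 and CYP1A2, reported as IC50 in µM.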

[2] = test system: Rattus norvegicus; experiment: Reduction of body weight in DIO rat assessed as weight change at 1 mg/kg, po after 2 weeks; assay type: functional, organism-based; design: dose 1 mg/kg
Outline: (§2)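 DIO rats were dosed orally once daily for 2 weeks at 0.1, 0.3 or 1 mg/kg. Body weight change (g) was compared with vehicle, and the study ended 18 h after the day-14 dose.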

[3] = test system: Mus musculus; experiment: Reduction of body weight in Cnr1+/+ C57BL/6 mouse at 1 mg/kg, po measured for 18 hrs; assay type: functional
Outline: (§3)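 The overnight food intake study used ad libitum fed male mice aged 14–16 weeks, Cnr1+/+ (n = 10) and Cnr1−/− (n = 7). Mice received a single oral dose of 1 mg/kg. Food intake and body weight change were measured over 18 h relative to vehicle-treated mice.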

[4] = test system: Brain; experiment: Drug level in CD1 mouse brain at 100 mg/kg, po; assay type: ADME, organism-based; design: dose 100 mg/kg, route oral; conditions: in vivo, read-out: Drug uptake
[5] = test system: Brain; experiment: Drug level in Sprague-Dawley rat brain at 30 mg/kg, po; assay type: ADME, organism-based; design: dose 30 mg/kg, route oral; conditions: in vivo, read-out: Drug uptake
Outline: (§4)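 Male Sprague Dawley rats dosed orally at 30 mg/kg. Motor coordination assessed on rotarod, with plasma and brain drug levels measured.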

[6] = target: Cytochrome P450 2C19 (Homo sapiens, UniProt P33261); experiment: Inhibition of CYP2C19; assay type: ADME; outline: as §1
[7] = Bioavailability in rhesus monkey; assay type: ADME, organism-based, Macaca mulatta; conditions: in vivo
Outline: (§5)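 PK in dog and rhesus macaque. Bioavailability, plasma clearance (mL/min/kg) and terminal half-life derived from plasma drug levels.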

[8] = test system: Plasma; experiment: Drug level in Sprague-Dawley rat plasma at 30 mg/kg, po; assay type: ADME, organism-based; design: dose 30 mg/kg, route oral; conditions: in vivo, read-out: Drug uptake; outline: as §4
[9] = test system: Rattus norvegicus; experiment: Reduction of body weight in rat at 1 mg/kg, po relative to control; assay type: functional; design: scale not given: the % may be the effect or the level left
Outline: (§6)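 Chronic study in diet-induced obese rats with daily oral dosing at 1 mg/kg (for some compounds 0.1 and 0.3 mg/kg as well). Body weight change and cumulative food intake suppression were measured relative to vehicle. The 14-day study ended 18 h after the day-14 dose; one study ended on day 13.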

[10] = test system: Rattus norvegicus; experiment: Suppression of cumulative food intake in rat at 1 mg/kg, po relative to control; assay type: functional; outline: as §6
[11] = target: Cytochrome P450 3A4 (Homo sapiens, UniProt P08684); experiment: Inhibition of CYP3A4; assay type: ADME; outline: as §1
[12] = test system: Brain; experiment: Drug level in CD1 mouse brain at 30 mg/kg, po; assay type: ADME, organism-based; design: dose 30 mg/kg, route oral; conditions: in vivo, read-out: Drug uptake
[13] = Half life in rhesus monkey; assay type: ADME, organism-based, Macaca mulatta; conditions: in vivo; outline: as §5
[14] = Ratio of drug level in brain to plasma in rat at 1 mg/kg, iv after 4 hrs; assay type: ADME, organism-based; design: dose 1 mg/kg, route intravenous
[15] = test system: Rattus norvegicus; experiment: Reduction of body weight in DIO rat assessed as weight change at 0.1 mg/kg, po after 2 weeks; assay type: functional, organism-based; design: dose 0.1 mg/kg; outline: as §2
[16] = Half life in rat; assay type: ADME, organism-based; conditions: in vivo
[17] = test system: Canis familiaris; experiment: Toxicity in anesthetized dog assessed as change in ECG intervals up to 10 mg/kg, iv relative to control; assay type: organism-based, Canis lupus familiaris; design: dose 10 mg/kg, route intravenous; conditions: in vivo
Outline: (§7)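 Anesthetized dogs received a cumulative IV infusion of 1, 3 and 10 mg/kg, each dose infused over 30 min. Mean arterial pressure, heart rate and ECG intervals including QTc were compared with vehicle-treated animals. Plasma drug level was measured at the end of infusion.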

[18] = Plasma clearance in rhesus monkey; assay type: ADME, organism-based, Macaca mulatta; outline: as §5
[19] = target: Voltage-gated inwardly rectifying potassium channel KCNH2 (Homo sapiens, UniProt Q12809); experiment: Inhibition of human ERG potassium channel
[20] = Metabolic stability in rat bile assessed as compound recovery at 1 mg/kg; assay type: ADME, organism-based; design: dose 1 mg/kg; conditions: read-out: Activity
Outline: (§8)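 Radioactivity excreted in bile and urine measured as percent of dose.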

[21] = Bioavailability in rat; assay type: ADME, organism-based; conditions: in vivo
[22] = test system: Plasma; experiment: Drug level in CD1 mouse plasma at 30 mg/kg, po; assay type: ADME, organism-based; design: dose 30 mg/kg, route oral; conditions: in vivo, read-out: Drug uptake
[23] = Plasma clearance in dog; assay type: ADME, organism-based, Canis lupus familiaris; outline: as §5
[24] = test system: Canis familiaris; experiment: Plasma concentration in anesthetized dog at up to 10 mg/kg, iv measured at the end of infusion; assay type: ADME, organism-based, Canis lupus familiaris; design: dose 10 mg/kg, route intravenous; conditions: in vivo; outline: as §7
[25] = Drug level in rat brain at 1 mg/kg, iv after 4 hrs; assay type: ADME, organism-based; design: dose 1 mg/kg, route intravenous; conditions: read-out: Drug uptake
[26] = target: GABA-A receptor; alpha-1/beta-3/gamma-2 (Homo sapiens) (UniProt P14867+P18507+P28472); experiment: Partial agonist activity at human alpha-1-beta-3-gamma-2 GABAA receptor expressed in […] cells at 3 uM; assay type: functional, cell-based
Outline: (§9)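 Whole-cell electrophysiology in Ltk cells expressing human α1β3γ2 GABA_A receptors. EC50 determined, and maximal efficacy expressed relative to the maximum GABA response.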

[27] = test system: Plasma; experiment: Drug level in CD1 mouse plasma at 100 mg/kg, po; assay type: ADME, organism-based; design: dose 100 mg/kg, route oral; conditions: in vivo, read-out: Drug uptake
[28] = test system: Rattus norvegicus; experiment: Reduction of body weight in DIO rat assessed as weight change at 1 mg/kg, po daily measured 18 hrs post dose on day 14; assay type: functional; outline: as §6
[29] = test system: Rattus norvegicus; experiment: Toxicity in Sprague-Dawley rat at 30 mg/kg, po by rotarod test; assay type: organism-based; design: dose 30 mg/kg, route oral; conditions: in vivo; outline: as §4
[30] = Inhibition of rat GABAA receptor
Outline: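 Rat GABA_A ligand-gated ion-channel binding, run within a 175-assay radioligand binding and enzymatic screening panel. IC50 estimated.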

[31] = test system: Mus musculus; experiment: Toxicity in CD1 mouse assessed as ataxia at 100 mg/kg, po; assay type: organism-based; design: dose 100 mg/kg, route oral; conditions: in vivo
[32] = test system: Mus musculus; experiment: Toxicity in CD1 mouse assessed as hyperactive response at 100 mg/kg, po; assay type: organism-based; design: dose 100 mg/kg, route oral; conditions: in vivo
[33] = test system: Mus musculus; experiment: Suppression of food intake in Cnr1+/+ C57BL/6 mouse at 1 mg/kg, po measured for 18 hrs by overnight food intake study; assay type: functional; outline: as §3
[34] = target: T1, Cytochrome P450 1A2 (Homo sapiens, UniProt P05177); experiment: Inhibition of CYP1A2; assay type: ADME; outline: as §1
T1 sequence (P05177 whole entry): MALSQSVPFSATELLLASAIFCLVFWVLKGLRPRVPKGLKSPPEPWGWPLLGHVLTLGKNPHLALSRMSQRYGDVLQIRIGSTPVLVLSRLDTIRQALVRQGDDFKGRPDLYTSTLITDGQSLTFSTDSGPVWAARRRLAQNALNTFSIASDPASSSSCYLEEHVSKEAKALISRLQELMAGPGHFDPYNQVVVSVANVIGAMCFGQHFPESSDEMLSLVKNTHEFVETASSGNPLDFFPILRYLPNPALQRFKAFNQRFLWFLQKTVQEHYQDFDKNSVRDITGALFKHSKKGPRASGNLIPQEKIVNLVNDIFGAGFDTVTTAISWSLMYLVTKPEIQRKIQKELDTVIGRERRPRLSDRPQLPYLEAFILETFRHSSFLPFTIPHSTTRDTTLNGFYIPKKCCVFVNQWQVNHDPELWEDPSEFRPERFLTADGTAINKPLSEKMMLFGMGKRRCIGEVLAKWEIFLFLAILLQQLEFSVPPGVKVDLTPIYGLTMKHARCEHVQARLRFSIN

[35] = Half life in dog; assay type: ADME, organism-based, Canis lupus familiaris; conditions: in vivo; outline: as §5
[36] = test system: Rattus norvegicus; experiment: Suppression of food intake in DIO rat at 1 mg/kg, po relative to control; assay type: functional
Outline: (§10)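 Acute study in diet-induced obese rats. A single oral dose was given and rats were monitored for 18 h. Food intake suppression and body weight change were measured relative to vehicle-treated controls.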

[37] = test system: Canis familiaris; experiment: Toxicity in anesthetized dog assessed as change in heart rate up to 10 mg/kg, iv relative to control; assay type: organism-based, Canis lupus familiaris; design: dose 10 mg/kg, route intravenous; conditions: in vivo; outline: as §7
[38] = Bioavailability in dog; assay type: ADME, organism-based, Canis lupus familiaris; conditions: in vivo; outline: as §5
[39] = test system: Rattus norvegicus; experiment: Reduction of body weight in DIO rat assessed as weight change at 1 mg/kg, po after 18 hrs; assay type: functional; outline: as §10
[40] = Drug level in rat plasma at 1 mg/kg, iv after 4 hrs; assay type: ADME, organism-based; design: dose 1 mg/kg, route intravenous; conditions: read-out: Drug uptake
[41] = test system: Rattus norvegicus; experiment: Suppression of food intake in DIO rat at 1 mg/kg, po measured 18 hrs post dose on day 14 relative to control
[42] = Metabolic stability in rat urine assessed as compound recovery at 1 mg/kg; assay type: ADME, organism-based; design: dose 1 mg/kg; conditions: read-out: Activity; outline: as §8
[43] = target: Cytochrome P450 2C9 (Homo sapiens, UniProt P11712); experiment: Inhibition of CYP2C9; assay type: ADME; outline: as §1
[44] = target: GABA-A receptor; agonist GABA site; experiment: Partial agonist activity at human alpha-1-beta-3-gamma-2 GABAA receptor expressed in […] cells; assay type: functional, cell-based; outline: as §9
[45] = Plasma clearance in rat; assay type: ADME, organism-based
[46] = test system: Canis familiaris; experiment: Toxicity in anesthetized dog assessed as change in mean arterial pressure up to 10 mg/kg, iv relative to control; assay type: organism-based, Canis lupus familiaris, Artery; design: dose 10 mg/kg, route intravenous; conditions: in vivo; outline: as §7
[47] = test system: Rattus norvegicus; experiment: Reduction of body weight in DIO rat assessed as weight change at 0.3 mg/kg, po after 2 weeks; assay type: functional, organism-based; design: dose 0.3 mg/kg; outline: as §2

Cytochrome P450 2D6, sequence (P10635 whole entry, canonical isoform): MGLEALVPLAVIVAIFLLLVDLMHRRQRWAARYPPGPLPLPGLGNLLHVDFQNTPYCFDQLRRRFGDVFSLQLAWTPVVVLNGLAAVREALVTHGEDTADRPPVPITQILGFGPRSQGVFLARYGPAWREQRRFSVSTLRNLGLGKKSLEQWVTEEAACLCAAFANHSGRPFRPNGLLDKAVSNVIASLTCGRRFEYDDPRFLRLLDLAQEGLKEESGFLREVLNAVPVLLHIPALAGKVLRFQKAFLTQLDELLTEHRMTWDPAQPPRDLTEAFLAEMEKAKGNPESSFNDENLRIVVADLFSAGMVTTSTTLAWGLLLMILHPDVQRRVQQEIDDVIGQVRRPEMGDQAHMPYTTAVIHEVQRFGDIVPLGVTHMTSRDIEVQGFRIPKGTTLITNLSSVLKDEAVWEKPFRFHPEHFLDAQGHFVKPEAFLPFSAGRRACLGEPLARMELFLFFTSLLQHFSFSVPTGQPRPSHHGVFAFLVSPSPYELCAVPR
Voltage-gated inwardly rectifying potassium channel KCNH2, sequence (Q12809 whole entry): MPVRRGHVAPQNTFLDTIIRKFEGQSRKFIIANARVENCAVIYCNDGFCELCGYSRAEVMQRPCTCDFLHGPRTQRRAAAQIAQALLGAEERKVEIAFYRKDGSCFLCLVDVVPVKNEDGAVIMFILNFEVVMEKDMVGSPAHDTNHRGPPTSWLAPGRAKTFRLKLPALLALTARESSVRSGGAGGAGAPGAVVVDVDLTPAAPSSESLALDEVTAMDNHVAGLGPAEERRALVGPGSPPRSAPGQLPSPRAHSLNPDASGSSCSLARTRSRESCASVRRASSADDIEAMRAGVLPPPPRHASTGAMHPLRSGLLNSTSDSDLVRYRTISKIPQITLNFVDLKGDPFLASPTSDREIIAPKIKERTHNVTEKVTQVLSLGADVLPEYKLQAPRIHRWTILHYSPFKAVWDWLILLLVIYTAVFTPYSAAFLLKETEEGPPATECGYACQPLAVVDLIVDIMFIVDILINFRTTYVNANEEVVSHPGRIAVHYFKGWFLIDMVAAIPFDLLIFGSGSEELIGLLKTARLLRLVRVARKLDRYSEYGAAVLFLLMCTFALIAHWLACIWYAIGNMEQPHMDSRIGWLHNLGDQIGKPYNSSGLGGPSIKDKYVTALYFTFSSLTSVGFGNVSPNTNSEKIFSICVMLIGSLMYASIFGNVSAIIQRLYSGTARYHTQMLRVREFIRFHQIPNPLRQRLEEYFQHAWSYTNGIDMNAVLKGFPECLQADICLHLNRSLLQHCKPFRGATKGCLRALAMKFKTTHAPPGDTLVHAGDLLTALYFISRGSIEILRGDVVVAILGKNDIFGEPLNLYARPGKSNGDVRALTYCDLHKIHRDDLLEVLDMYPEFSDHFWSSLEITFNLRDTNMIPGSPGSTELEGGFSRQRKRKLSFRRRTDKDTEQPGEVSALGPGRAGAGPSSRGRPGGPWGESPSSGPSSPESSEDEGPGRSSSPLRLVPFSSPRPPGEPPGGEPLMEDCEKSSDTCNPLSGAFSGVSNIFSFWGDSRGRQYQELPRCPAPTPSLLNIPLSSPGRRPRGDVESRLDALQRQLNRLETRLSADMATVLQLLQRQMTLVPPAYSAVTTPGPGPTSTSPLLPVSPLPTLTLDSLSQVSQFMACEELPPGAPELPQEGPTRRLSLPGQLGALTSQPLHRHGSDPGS
Cytochrome P450 2C19, sequence (P33261 whole entry): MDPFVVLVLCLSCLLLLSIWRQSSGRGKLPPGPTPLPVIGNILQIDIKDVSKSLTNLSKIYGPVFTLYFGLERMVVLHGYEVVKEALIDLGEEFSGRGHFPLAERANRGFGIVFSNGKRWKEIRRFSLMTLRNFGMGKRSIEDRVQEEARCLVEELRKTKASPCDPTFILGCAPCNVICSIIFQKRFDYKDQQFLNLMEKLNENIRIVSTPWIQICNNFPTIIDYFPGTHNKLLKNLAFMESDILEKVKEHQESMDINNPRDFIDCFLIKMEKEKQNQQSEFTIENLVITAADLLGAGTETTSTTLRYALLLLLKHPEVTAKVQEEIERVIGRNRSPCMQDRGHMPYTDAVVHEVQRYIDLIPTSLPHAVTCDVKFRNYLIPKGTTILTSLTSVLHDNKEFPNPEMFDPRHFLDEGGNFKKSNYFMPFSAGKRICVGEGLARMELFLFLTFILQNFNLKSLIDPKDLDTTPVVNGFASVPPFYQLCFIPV
Cytochrome P450 3A4, sequence (P08684 whole entry): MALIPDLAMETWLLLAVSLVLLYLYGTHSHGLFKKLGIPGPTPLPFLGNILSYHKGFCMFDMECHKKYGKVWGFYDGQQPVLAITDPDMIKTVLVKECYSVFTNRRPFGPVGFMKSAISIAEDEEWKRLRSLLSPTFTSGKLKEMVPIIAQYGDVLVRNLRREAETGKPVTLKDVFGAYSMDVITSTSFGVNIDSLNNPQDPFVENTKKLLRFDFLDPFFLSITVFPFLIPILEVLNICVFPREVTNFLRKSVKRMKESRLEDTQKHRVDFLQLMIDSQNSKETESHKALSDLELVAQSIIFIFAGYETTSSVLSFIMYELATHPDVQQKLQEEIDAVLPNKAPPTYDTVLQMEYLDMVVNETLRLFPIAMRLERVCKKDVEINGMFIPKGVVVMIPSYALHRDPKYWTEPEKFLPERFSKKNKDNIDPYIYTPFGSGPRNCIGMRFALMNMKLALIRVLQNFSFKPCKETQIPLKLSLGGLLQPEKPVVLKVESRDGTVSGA
Cytochrome P450 2C9, sequence (P11712 whole entry): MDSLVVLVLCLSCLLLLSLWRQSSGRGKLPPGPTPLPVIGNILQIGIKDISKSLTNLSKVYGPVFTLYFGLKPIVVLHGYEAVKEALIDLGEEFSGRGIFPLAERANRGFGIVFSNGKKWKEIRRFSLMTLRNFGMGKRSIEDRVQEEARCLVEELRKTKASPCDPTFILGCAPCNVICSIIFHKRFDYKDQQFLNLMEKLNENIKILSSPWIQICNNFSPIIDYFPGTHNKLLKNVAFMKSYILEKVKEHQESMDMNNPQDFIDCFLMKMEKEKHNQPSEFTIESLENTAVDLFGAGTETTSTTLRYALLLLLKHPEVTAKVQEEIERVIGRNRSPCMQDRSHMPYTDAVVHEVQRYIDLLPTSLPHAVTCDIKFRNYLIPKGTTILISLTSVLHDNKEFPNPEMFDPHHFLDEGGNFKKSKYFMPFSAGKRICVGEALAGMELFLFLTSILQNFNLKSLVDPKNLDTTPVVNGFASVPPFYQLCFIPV

## CC(C)(O)C(=O)c1oc2nc(-c3ccccc3Cl)c(-c3ccc(Cl)cc3)cc2c1NC(=O)CO
[1]
  pIC50: 4.14
[2]
  Activity: Active
[3]
  Activity: -0.79 g
[4]
  concentration: 6500 nM
[5]
  concentration: 500 nM
[6]
  pIC50: 4.37
[7]
  bioavailability: 50%
[8]
  concentration: 500 nM
[9]
  Activity: 4.3%
[10]
  Activity: 24%
[11]
  pIC50: 4.01
[12]
  concentration: 2300 nM
[13]
  half-life: 17 h
[14]
  Kp at 4 h: 0.64
[15]
  Activity: inactive
[16]
  half-life: 7.5 h
[17]
  Activity: Non-toxic
[18]
  clearance: 2.1 mL/min/kg
[19]
  pIC50: 5.18
[20]
  dose excreted: 87%
[21]
  bioavailability: 64%
[22]
  concentration: 7000 nM
[23]
  clearance: 33 mL/min/kg
[24]
  concentration: 50000 nM
[25]
  concentration at 4 h: 94 nM
[26]
  Efficacy: 18%
[27]
  concentration: 24000 nM
[28]
  Activity: -2 g
[29]
  Activity: Non-toxic
[30]
  pIC50: 5.74
[31]
  Activity: Toxic
[32]
  Activity: Toxic
[33]
  Activity: 53%
[34]
  pIC50: < 4.00
[35]
  half-life: 1.8 h
[36]
  Activity: 47%
[37]
  Activity: Non-toxic
[38]
  bioavailability: 9%
[39]
  Activity: -7 g
[40]
  concentration at 4 h: 147 nM
[41]
  Activity: 24%
[42]
  dose excreted: 5%
[43]
  pIC50: 4.77
[44]
  pEC50: 6.15
[45]
  clearance: 8.6 mL/min/kg
[46]
  Activity: Non-toxic
[47]
  Activity: Active

Reference: ChEMBL document CHEMBL1156265, “Furo[2,3-b]pyridine-based cannabinoid-1 receptor inverse agonists: synthesis and biological evaluation. Part 1” (Bioorg Med Chem Lett, 2010)
